# Reference: ChEMBL document CHEMBL2177013, “Synthesis and biological evaluation of tylophorine-derived dibenzoquinolines as orally active agents: exploration of the role of tylophorine e ring on biological activity” (J Med Chem, 2012)
# Active and inactive are the calls of the source. The calls are words filed in the database; no cut-off is given here.
# How the values were obtained:
# [1] = Solubility in DMA; format: physicochemical
# MCF7 = assay: Induction of c-Jun protein accumulation in human MCF7 cells incubated for 24 hrs by Western blotting; format: functional, cell-based
# NCI-H460 [2] = assay: Growth inhibition of human NCI-H460 cells; format: functional
# Procedure, shortened: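 Cells seeded per well: NUGC-3 4500, HONE-1 6000, MCF-7 6500, NCI-H460 2500, HepG2 10000, A549 5000; A549 grown in RPMI 1640 with 2 g/L NaHCO₃, 2 mM L-glutamine and 10% FBS. GI₅₀ = concentration giving 50% growth inhibition, mean of at least three experiments each in duplicate. Paclitaxel served as positive control.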
# Mus musculus = assay: Toxicity in human A549 cells xenografted Nu-Foxn1'nu mouse assessed as incidence of overt toxicity at 10 mg/kg, po administered once daily on day 1 to 10, day 15 to 19 and day 22 to 26; format: organism-based; design: dose 10 mg/kg, route oral; conditions: in vivo
# Procedure, shortened: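 Four-week-old male nude mice given 10 million A549 cells subcutaneously in the right flank. At ~60 mm³, randomised to vehicle (25% DMA + 75% PEG400) or oral gavage once daily (n = 8). Mice monitored for overt adverse signs, with body weight tracked.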
# RAW264.7 = assay: Reduction in LPS/INFgamma-induced iNOS protein expression in mouse RAW264.7 cells incubated for 20 hrs by Western blotting; format: functional, cell-based
# Procedure, shortened: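 LPS/IFNγ-stimulated RAW264.7 cells treated with compound for 20 h. iNOS, COX-2 and GAPDH detected by Western blot; representative of at least three independent experiments.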
# [3] = test system: Transmissible gastroenteritis virus; assay: Antiviral activity against Transmissible gastroenteritis virus infected in ST cells pre-treated 2 hrs before virus infection measured 6 hrs post virus infection by immunofluorescent assay; format: functional, organism-based; conditions: Alphacoronavirus 1, ST
# Procedure, shortened: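 ST cells, with or without 2 h compound pretreatment (10 concentrations), infected with TGEV at MOI 10. Immunofluorescence with anti-spike and anti-nucleocapsid antibodies at 6 hpi. EC50 from dose–response curves, mean of at least three experiments, each in duplicate.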
# A549 = assay: Antitumor activity against human A549 cells xenografted in Nu-Foxn1'nu mouse assessed as reduction in tumor volume at 10 mg/kg, po administered once daily on day 1 to 10, day 15 to 19 and day 22 to 26; format: functional; design: scale not given: the % may be the effect or the level left
# Procedure, shortened: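 Four-week-old male nude mice received 10 million A549 cells sc in the right flank. At ~60 mm³ tumours, mice were randomised (n = 8) and dosed by oral gavage in 25% DMA + 75% PEG400. Volume = a×b²/2. T/C (%) computed from day 1 and day 60 volumes versus vehicle.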
# [4] = AUC (0 to infinity) in Sprague-Dawley rat at 3 mg/kg, po by HPLC-MS method; format: ADME, organism-based; design: dose 3 mg/kg, route oral, time infinity; conditions: plasma
# Procedure, shortened: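 Male rats (330−380 g, 9−10 weeks old), jugular vein cannulated 1 day before dosing, fasted; 3 mg/kg iv or oral in DMA/PEG400 (30/70, v/v), n = 3. Blood (150 μL) drawn at 0, 2, 5 (iv only), 15, 30 min and 1, 2, 4, 6, 8, 12, 24 h, kept on ice; plasma analysed by HPLC-MS; noncompartmental analysis.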
# Murine hepatitis virus = assay: Antiviral activity against Murine hepatitis virus JHM infected in mouse DBT cells assessed as reduction in N-protein expression at 0.05 to 0.5 uM pre-treated 1 hr before virus infection and measured 24 hrs post infection by immunofluorescent assay; format: functional, organism-based
# Procedure, shortened: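 DBT cells (2.8 × 10⁵/well) seeded the day before infection in DMEM with 2% FBS. Compound added 1 h before MHV-JHM at MOI 0.005 (virus grown in BNL CL.2 cells). Cytopathic effect viewed by phase contrast and N protein by immunofluorescence at 24 hpi.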
# [5] = Clearance in Sprague-Dawley rat at 3 mg/kg, iv by HPLC-MS method; format: ADME, organism-based; design: dose 3 mg/kg, route intravenous; conditions: in vivo
# Procedure, shortened: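 Male rats (330−380 g, 9−10 weeks), jugular vein cannula implanted 1 day before, fasted. 3 mg/kg given iv or orally (n = 3) in DMA/PEG400 30/70 v/v. Blood (150 μL) drawn at 0, 2, 5 (iv only), 15, 30 min and 1, 2, 4, 6, 8, 12, 24 h; plasma analysed by HPLC-MS; noncompartmental analysis.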
# NCI-H460 [6] = assay: Down regulation of cyclin A2 expression in human NCI-H460 cells incubated for 24 hrs by Western blotting; format: functional, cell-based
compound,measurement,setting,value
CCN1Cc2c(c3ccc(OC)cc3c3cc(OC)c(OC)cc23)C(O)C1 (stereo unspecified),solubility,[1],soluble
same,Activity,MCF7,Active
same,GI50,NCI-H460 [2],20 nM
same,Activity,Mus musculus,Non-toxic
same,Activity,RAW264.7,Active
same,EC50,[3],40 nM
same,Activity,A549,61%
same,AUC(0-inf),[4],646 ng·h/mL
same,Activity,Murine hepatitis virus,Active
same,clearance,[5],51.8 mL/min/kg
same,Activity,NCI-H460 [6],Active
